Experimental data taken from ChEMBL document CHEMBL2346563, “A series of nonsecosteroidal vitamin D receptor agonists for osteoporosis therapy” (Bioorg Med Chem, 2013).

Key:
Rattus norvegicus [1] = test: Toxicity in ovariectomized immatured Sprague-Dawley rat osteoporosis model assessed as effect on serum calcium level at 80 ng/kg, po once daily for 5 times per week for 4 weeks relative to control; type: organism-based; conditions: in vivo, 8e-05 mg/kg, 672 h
Summary of the method: (§1)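 Ovariectomized female 8-week-old Sprague–Dawley rats, n = 6 per group. Oral dosing five times per week for 4 weeks in medium-chain triglyceride (1 mL/kg). Vehicle-treated OVX and sham rats served as controls. Abdominal aortic blood drawn under ether 24 h after the last dose; serum calcium measured by autoanalyzer. ΔCa (%) = (treated − vehicle)/vehicle × 100. Mean ± SE.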

Rattus norvegicus [2] = test: Toxicity in ovariectomized immatured Sprague-Dawley rat osteoporosis model assessed as effect on serum calcium level at 320 ng/kg, po once daily for 5 times per week for 4 weeks relative to control; type: organism-based; conditions: in vivo, 0.00032 mg/kg, 672 h; summary of the method: as §1
Rattus norvegicus [3] = test: Prevention of bone mineral density loss in ovariectomized immatured Sprague-Dawley rat osteoporosis model at 80 ng/kg, po once daily for 5 times per week for 4 weeks relative to control; type: functional
Summary of the method: (§2)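 Female 8-week-old Sprague–Dawley (Crj: CD (SD)) rats, ovariectomized or sham-operated, n = 6 per group. From one day after surgery, oral dosing five times per week for 4 weeks; vehicle was medium-chain triglyceride at 1 mL/kg. Distal femur BMD read by dual-energy X-ray absorptiometry 24 h after the last dose. ΔBMD (%) = (treated − vehicle)/(sham − vehicle) × 100. Mean ± SE.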

Rattus norvegicus [4] = test: Prevention of bone mineral density loss in ovariectomized immatured Sprague-Dawley rat osteoporosis model at 20 ng/kg, po once daily for 5 times per week for 4 weeks relative to control; type: functional; summary of the method: as §2
Rattus norvegicus [5] = test: Prevention of bone mineral density loss in ovariectomized immatured Sprague-Dawley rat osteoporosis model at 320 ng/kg, po once daily for 5 times per week for 4 weeks relative to control; type: functional; summary of the method: as §2
Rattus norvegicus [6] = test: Toxicity in ovariectomized immatured Sprague-Dawley rat osteoporosis model assessed as effect on serum calcium level at 20 ng/kg, po once daily for 5 times per week for 4 weeks relative to control; type: organism-based; conditions: in vivo, 2e-05 mg/kg, 672 h; summary of the method: as §1
[7] = Half life in Sprague-Dawley rat at 100 ug/kg, iv; type: ADME, organism-based; conditions: in vivo, 0.1 mg/kg
Summary of the method: (§3)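 Male Sprague–Dawley rats, 8 weeks old, fed, n = 3 per route. Single 100 µg/kg dose, iv in ethanol/Tween20/saline (10:2:88) or po in ethanol/MCT (1:9). Blood taken from the jugular vein and centrifuged to plasma. Drug extracted with diethyl ether and quantified by LC-MS/MS. Bioavailability given as F (%).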

[8] = Mean residence time in Sprague-Dawley rat at 100 ug/kg, iv; type: ADME, organism-based; conditions: in vivo, 0.1 mg/kg; summary of the method: as §3
[9] = AUC (infinity) in Sprague-Dawley rat at 100 ug/kg, iv; type: ADME, organism-based; parameters: dose 100 ug/kg, time infinity, route intravenous; conditions: plasma, 0.1 mg/kg; summary of the method: as §3
[10] = Volume of distribution at steady state in Sprague-Dawley rat at 100 ug/kg, iv; type: ADME, organism-based; conditions: in vivo, 0.1 mg/kg, read-out: Vdss; summary of the method: as §3
[11] = Mean residence time in Sprague-Dawley rat at 100 ug/kg, po; type: ADME, organism-based; conditions: in vivo, 0.1 mg/kg; summary of the method: as §3
[12] = AUC (infinity) in Sprague-Dawley rat at 100 ug/kg, po; type: ADME, organism-based; parameters: dose 100 ug/kg, time infinity, route oral; conditions: plasma, 0.1 mg/kg; summary of the method: as §3
Salmonella typhimurium = test: Genotoxicity in Salmonella typhimurium by Ames test; type: toxicity, organism-based; conditions: salmonella enterica subsp. enterica serovar typhimurium
Rattus norvegicus [13] = test: Toxicity in ovariectomized matured Sprague-Dawley rat osteoporosis model assessed as effect on serum calcium level at 0.75 to 6 ng/kg, po once daily for 5 times per week for 4 weeks relative to control; type: organism-based; conditions: in vivo, 672 h
Summary of the method: (§4)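 Female 8-month-old Sprague–Dawley rats, ovariectomized or sham-operated, n = 8 per group. Starting one day post-surgery, oral dosing at 0.75–12 ng/kg, five times per week for 4 weeks; vehicle was MCT at 1 mL/kg. At 24 h after the last dose, aortic blood was taken for serum calcium by autoanalyzer. Distal femur and lumbar spine BMD measured by DXA.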

Rattus norvegicus [14] = test: Prevention of bone mineral density loss in ovariectomized immatured Sprague-Dawley rat osteoporosis model at 40 ng/kg, po once daily for 5 times per week for 4 weeks relative to control; type: functional; summary of the method: as §2
Rattus norvegicus [15] = test: Prevention of bone mineral density loss in ovariectomized immatured Sprague-Dawley rat osteoporosis model at 10 ng/kg, po once daily for 5 times per week for 4 weeks relative to control; type: functional; summary of the method: as §2
Rattus norvegicus [16] = test: Prevention of bone mineral density loss in distal femur of ovariectomized matured po dosed Sprague-Dawley rat osteoporosis model administered once daily for 5 times per week for 4 weeks; type: functional, organism-based; summary of the method: as §4
Rattus norvegicus [17] = test: Toxicity in ovariectomized immatured Sprague-Dawley rat osteoporosis model assessed as effect on serum calcium level at 40 ng/kg, po once daily for 5 times per week for 4 weeks relative to control; type: organism-based; conditions: in vivo, 4e-05 mg/kg, 672 h; summary of the method: as §1
Rattus norvegicus [18] = test: Toxicity in ovariectomized immatured Sprague-Dawley rat osteoporosis model assessed as effect on serum calcium level at 10 ng/kg, po once daily for 5 times per week for 4 weeks relative to control; type: organism-based; conditions: in vivo, 1e-05 mg/kg, 672 h; summary of the method: as §1
Rattus norvegicus [19] = test: Toxicity in ovariectomized matured Sprague-Dawley rat osteoporosis model assessed as effect on serum calcium level at 12 ng/kg, po once daily for 5 times per week for 4 weeks relative to control; type: organism-based; conditions: in vivo, 1.2e-05 mg/kg, 672 h; summary of the method: as §4
[20] = Cmax in Sprague-Dawley rat at 100 ug/kg, po; type: ADME, organism-based; parameters: dose 100 ug/kg, route oral; conditions: in vivo, 0.1 mg/kg; summary of the method: as §3
[21] = Half life in Sprague-Dawley rat at 100 ug/kg, po; type: ADME, organism-based; conditions: in vivo, 0.1 mg/kg; summary of the method: as §3
[22] = Genotoxicity in micronucleus (unknown origin) by micronucleus assay
[23] = Oral bioavailability in Sprague-Dawley rat at 100 ug/kg; type: ADME, organism-based; conditions: in vivo, 0.1 mg/kg; summary of the method: as §3
[24] = Total clearance in Sprague-Dawley rat at 100 ug/kg, iv; type: ADME, organism-based; conditions: in vivo, 0.1 mg/kg; summary of the method: as §3
Rattus norvegicus [25] = test: Toxicity in ovariectomized matured Sprague-Dawley rat osteoporosis model assessed as effect on body weight at 0.75 to 12 ng/kg, po once daily for 5 times per week for 4 weeks; type: organism-based; conditions: in vivo, 672 h
Rattus norvegicus [26] = test: Toxicity in ovariectomized immatured Sprague-Dawley rat osteoporosis model assessed as effect on serum calcium level at 50 ng/kg, po once daily for 5 times per week for 4 weeks relative to control; type: organism-based; conditions: in vivo, 5e-05 mg/kg, 672 h; summary of the method: as §1
Rattus norvegicus [27] = test: Toxicity in ovariectomized immatured Sprague-Dawley rat osteoporosis model assessed as effect on serum calcium level at 25 ng/kg, po once daily for 5 times per week for 4 weeks relative to control; type: organism-based; conditions: in vivo, 2.5e-05 mg/kg, 672 h; summary of the method: as §1
Rattus norvegicus [28] = test: Prevention of bone mineral density loss in ovariectomized immatured Sprague-Dawley rat osteoporosis model administered orally once daily for 5 times per week for 4 weeks; type: functional, organism-based; summary of the method: as §2
Rattus norvegicus [29] = test: Prevention of bone mineral density loss in ovariectomized immatured Sprague-Dawley rat osteoporosis model at 50 ng/kg, po once daily for 5 times per week for 4 weeks relative to control; type: functional; summary of the method: as §2
Rattus norvegicus [30] = test: Prevention of bone mineral density loss in ovariectomized immatured Sprague-Dawley rat osteoporosis model at 25 ng/kg, po once daily for 5 times per week for 4 weeks relative to control; type: functional; summary of the method: as §2
Rattus norvegicus [31] = test: Prevention of bone mineral density loss in ovariectomized immatured Sprague-Dawley rat osteoporosis model at 30 ng/kg, po once daily for 5 times per week for 4 weeks relative to control; type: functional; summary of the method: as §2
Rattus norvegicus [32] = test: Toxicity in ovariectomized immatured Sprague-Dawley rat osteoporosis model assessed as effect on serum calcium level at 30 ng/kg, po once daily for 5 times per week for 4 weeks relative to control; type: organism-based; conditions: in vivo, 3e-05 mg/kg, 672 h; summary of the method: as §1

Work on `C=C1/C(=C\C=C2/CCC[C@]3(C)[C@@H]([C@H](C)CCCC(C)(C)O)CC[C@@H]23)C[C@@H](O)C[C@@H]1O` [CALCITRIOL] yielded an Activity (Rattus norvegicus [1]) of 2.5%, an Activity (Rattus norvegicus [2]) of 5.1% and an Activity (Rattus norvegicus [3]) of 53%. It also gave an Activity (Rattus norvegicus [4]) of 4%, an Activity (Rattus norvegicus [5]) of 58% and an Activity (Rattus norvegicus [6]) of 2.5%.
`CCC(O)(/C=C/c1ccc(C(CC)(CC)c2ccc(-c3ccc(CC(=O)O)cn3)c(C)c2)cc1C)CC` gave a half-life [7] of 8.5 h, an MRT [8] of 11.2 h and an AUC(0-inf) [9] of 1130 ng·h/mL. For the same compound, the Vd [10] was 0.99 L/kg, the MRT [11] was 28.3 h and the AUC(0-inf) [12] was 1650 ng·h/mL. The Activity (Salmonella typhimurium) was “Non-toxic”, the Activity (Rattus norvegicus [13]) was “Non-toxic” and the Activity (Rattus norvegicus [14]) was 198%. For the same compound, the Activity (Rattus norvegicus [15]) was 122%, the Activity (Rattus norvegicus [16]) was “Dose-dependent effect” and the Activity (Rattus norvegicus [17]) was 8.4%. The Activity (Rattus norvegicus [18]) was -2.9%, the Activity (Rattus norvegicus [4]) was 172% and the Activity (Rattus norvegicus [19]) was “Toxic”. The Cmax [20] was 54 ng/mL, the half-life [21] was 17.6 h and the Activity [22] was “Non-toxic”. For the same compound, the bioavailability [23] was 95.1%, the clearance [24] was 1.51 mL/min/kg and the Activity (Rattus norvegicus [25]) was “Non-toxic”. It also gave an Activity (Rattus norvegicus [6]) of 2.2%.
In the case of `CCC(O)(/C=C/c1ccc(C(CC)(CC)c2ccc(-c3ccc(CC(=O)O)cc3)c(C)c2)cc1C)CC`, the Activity (Rattus norvegicus [26]) is reported as 8.7%, the Activity (Rattus norvegicus [27]) is reported as 0.7% and the Activity (Rattus norvegicus [28]) is reported as “Dose-dependent effect”. The Activity (Rattus norvegicus [29]) was 81% and the Activity (Rattus norvegicus [30]) was 42%.
`CCC(CC)(c1ccc(/C=C/C(O)(C(F)(F)F)C(F)(F)F)c(C)c1)c1ccc(-c2ccc(CC(=O)O)cc2)c(C)c1` gave an Activity (Rattus norvegicus [31]) of 89%, an Activity (Rattus norvegicus [32]) of 6.9% and an Activity (Rattus norvegicus [15]) of 47%. The Activity (Rattus norvegicus [28]) was “Dose-dependent effect” and the Activity (Rattus norvegicus [18]) was 0.6%.
With `CCC(CC)(c1ccc(/C=C/C(O)(C(F)(F)F)C(F)(F)F)c(C)c1)c1ccc(-c2ccc(CC(=O)O)c(F)c2)c(C)c1` the Activity (Rattus norvegicus [28]) was “Dose-dependent effect”.
